Key:
[1] = Toxicity in CHO cells assessed as chromosomal aberration; format: cell-based, Cricetulus griseus; conditions: chinese hamster
[2] = Selectivity ratio of Ki for N-terminal His-GST-tagged human recombinant PDE3A(669 to 1141 residues) expressed in baculovirus-infected Sf9 cells to Ki for human PDE10A2 transfected in human AD293 cells cytosolic fraction
[3] = Toxicity in rat assessed as prolactin release; conditions: in vivo
[4] = molecular target: cAMP and cAMP-inhibited cGMP 3',5'-cyclic phosphodiesterase 10A (Homo sapiens, UniProt Q9Y233); assay: Binding affinity to human full length His-tagged PDE10A2 assessed as on-rate constant by surface plasmon resonance analysis
[5] = Protein binding in human plasma; format: ADME, cell-free
[6] = Plasma clearance in Wistar-Hannover rat at 2 mg/kg, iv by LC-MS/MS analysis; format: ADME, organism-based
How it was run: (§1)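 IV bolus in DMSO/PEG400 (1:1). Male Wistar–Hannover rats (n = 3, ~300 g): 2 mg/kg via jugular cannula, sampled 0.03–24 h. Male rhesus (n = 3): 0.5 mg/kg into saphenous or cephalic vein, sampled to 24 h. Plasma (EDTA) analysed by LC-MS/MS after acetonitrile precipitation. Non-compartmental analysis; CL = dose/AUC0-inf; t1/2 from log-linear regression of the terminal phase. Values are means.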

[7] = Plasma concentration in MK-801-induced psychosis rat model at 0.25 mg/kg, po administered 1 hr prior to MK-801 administration and measured after 90 mins; format: ADME, organism-based; conditions: time 150 min
How it was run: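 Rats dosed orally, then MK-801 1 h later; locomotor activity recorded over 90 min. Plasma drawn 2.5 h post dose at end of the study and assayed for compound. n = 8/group, reported as mean (SEM).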

[8] = Protein binding in monkey plasma assessed as unbound fraction; format: ADME, cell-free, Macaca mulatta; conditions: rhesus monkey
[9] = Plasma clearance in Rhesus monkey at 0.5 mg/kg, iv by LC-MS/MS analysis; format: ADME, organism-based, Macaca mulatta; how it was run: as §1
[10] = Selectivity ratio of Ki for N-terminal GST-tagged full length human recombinant PDE9A2 expressed in baculovirus-infected Sf9 cells to Ki for human PDE10A2 transfected in human AD293 cells cytosolic fraction
[11] = Half-life in Wistar-Hannover rat at 2 mg/kg, iv by LC-MS/MS analysis; format: ADME, organism-based; conditions: in vivo; how it was run: as §1
[12] = molecular target: Sodium channel protein type 5 subunit alpha (Homo sapiens, UniProt Q14524); assay: Inhibition of Nav1.5 (unknown origin)
[13] = In vivo receptor occupancy at PDE10A receptor in rat striatum at 0.25 mg/kg, po measured after 1 hr; format: functional
How it was run: (§2)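 Striatal PDE10A occupancy in rats given the compound orally during the novel object recognition test. Occupancy was not measured directly but derived from plasma concentration taken 1 h post dose. n = 4/group, reported as mean (SEM).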

[14] = Unbound plasma clearance in rat; format: ADME; conditions: in vivo
How it was run: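 Rat unbound clearance (CLu) was calculated by dividing the measured rat plasma clearance by the rat plasma free fraction.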

[15] = Selectivity ratio of Ki for N-terminal GST-tagged and C-terminal His-tagged human recombinant PDE7A (122 to 456 residues) expressed in baculovirus-infected Sf9 cells to Ki for human PDE10A2 transfected in human AD293 cells cytosolic fraction
[16] = Substrate activity at monkey P-gp assessed as efflux ratio; format: ADME, Macaca mulatta; conditions: rhesus monkey
[17] = Selectivity ratio of Ki for N-terminal GST-tagged full length human recombinant PDE8A1 expressed in baculovirus-infected Sf9 cells to Ki for human PDE10A2 transfected in human AD293 cells cytosolic fraction
Rattus norvegicus = assay: Anti-psychotic activity in rat assessed as inhibition of MK-801-induced hyperlocomotion administered orally 1 hr prior to MK-801 administration and measured for 90 mins; format: functional, organism-based; conditions: dose 0.25-0.75 mg/kg, route po, time 150.0 min
How it was run: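 Rats given compound orally at 0.25–0.75 mg/kg 1 h before the NMDA antagonist MK-801. Total distance travelled was recorded over 90 min and compared with vehicle + MK-801 groups (p < 0.05). n = 8/group; mean ± SEM.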

P-gp (ABCB1) [18] = molecular target: P-gp (ABCB1) (Homo sapiens, UniProt P08183); assay: Substrate activity at human P-gp assessed as efflux ratio; format: ADME; conditions: not told
[19] = Mutagenicity in Salmonella typhimurium by Ames test; format: toxicity; conditions: salmonella enterica subsp. enterica serovar typhimurium
[20] = Protein binding in human plasma assessed as unbound fraction; format: ADME, cell-free
[21] = Selectivity ratio of Ki for N-terminal GST-tagged human recombinant PDE5A1 (1 to 875 residues) expressed in baculovirus-infected Sf9 cells to Ki for human PDE10A2 transfected in human AD293 cells cytosolic fraction
[22] = molecular target: T1, Nuclear receptor subfamily 1 group I member 2 (Homo sapiens, UniProt O75469); assay: Activation of PXR (unknown origin) assessed as CYP3A4 induction; format: ADME
T1 sequence (O75469 whole entry): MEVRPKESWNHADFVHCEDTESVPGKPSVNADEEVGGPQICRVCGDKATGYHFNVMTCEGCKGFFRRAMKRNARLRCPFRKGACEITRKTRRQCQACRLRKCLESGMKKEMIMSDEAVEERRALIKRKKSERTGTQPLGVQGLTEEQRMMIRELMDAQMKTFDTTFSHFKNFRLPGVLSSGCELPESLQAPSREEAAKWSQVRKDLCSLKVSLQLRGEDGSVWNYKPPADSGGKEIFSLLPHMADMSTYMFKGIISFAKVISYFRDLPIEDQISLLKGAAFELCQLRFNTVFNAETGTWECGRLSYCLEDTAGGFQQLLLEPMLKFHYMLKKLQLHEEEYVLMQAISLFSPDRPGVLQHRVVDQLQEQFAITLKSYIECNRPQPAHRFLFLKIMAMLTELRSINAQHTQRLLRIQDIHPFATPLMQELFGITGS

P-gp (ABCB1) [23] = molecular target: P-gp (ABCB1) (Rattus norvegicus, UniProt P43245); assay: Substrate activity at rat P-gp assessed as efflux ratio; format: ADME
[24] = Toxicity in rat assessed as weight gain; conditions: in vivo
[25] = Plasma concentration in rat at 0.25 mg/kg, po measured after 1 hr; format: ADME, organism-based
How it was run: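 Rat novel object recognition (episodic memory) study, orally dosed. Plasma drawn 1 h post dose at end of the experiment for compound level. n = 4/group, reported as mean (SEM).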

[26] = Selectivity ratio of Ki for Rhesus monkey PDE2A3 transfected in AD293 cells cytosolic fraction to Ki for human PDE10A2 transfected in human AD293 cells cytosolic fraction; format: cell-based
[27] = In vivo receptor occupancy at PDE10A receptor in rat striatum at 0.16 mg/kg, po measured after 1 hr; format: functional; how it was run: as §2
[28] = Oral bioavailability in Rhesus monkey at 5 mg/kg by LC-MS/MS analysis; format: ADME, organism-based, Macaca mulatta; conditions: in vivo
How it was run: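 Oral gavage, 5 mL/kg. Rats (n = 3 male Wistar–Hannover) received 10 mg/kg in acidified 10% Tween 80, pH 2, sampled 0.25–24 h. Rhesus (2 female, 1 male) received 5 mg/kg in 0.5% methylcellulose with 1 mol equiv HCl. Plasma quantified by LC-MS/MS. F was taken from dose-adjusted PO/IV AUC0-inf ratios versus the 2 mg/kg (rat) or 0.5 mg/kg (rhesus) IV legs; values are means of n = 3.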

P-gp (ABCB1) (Rattus norvegicus, UniProt P43245), sequence (P43245 whole entry): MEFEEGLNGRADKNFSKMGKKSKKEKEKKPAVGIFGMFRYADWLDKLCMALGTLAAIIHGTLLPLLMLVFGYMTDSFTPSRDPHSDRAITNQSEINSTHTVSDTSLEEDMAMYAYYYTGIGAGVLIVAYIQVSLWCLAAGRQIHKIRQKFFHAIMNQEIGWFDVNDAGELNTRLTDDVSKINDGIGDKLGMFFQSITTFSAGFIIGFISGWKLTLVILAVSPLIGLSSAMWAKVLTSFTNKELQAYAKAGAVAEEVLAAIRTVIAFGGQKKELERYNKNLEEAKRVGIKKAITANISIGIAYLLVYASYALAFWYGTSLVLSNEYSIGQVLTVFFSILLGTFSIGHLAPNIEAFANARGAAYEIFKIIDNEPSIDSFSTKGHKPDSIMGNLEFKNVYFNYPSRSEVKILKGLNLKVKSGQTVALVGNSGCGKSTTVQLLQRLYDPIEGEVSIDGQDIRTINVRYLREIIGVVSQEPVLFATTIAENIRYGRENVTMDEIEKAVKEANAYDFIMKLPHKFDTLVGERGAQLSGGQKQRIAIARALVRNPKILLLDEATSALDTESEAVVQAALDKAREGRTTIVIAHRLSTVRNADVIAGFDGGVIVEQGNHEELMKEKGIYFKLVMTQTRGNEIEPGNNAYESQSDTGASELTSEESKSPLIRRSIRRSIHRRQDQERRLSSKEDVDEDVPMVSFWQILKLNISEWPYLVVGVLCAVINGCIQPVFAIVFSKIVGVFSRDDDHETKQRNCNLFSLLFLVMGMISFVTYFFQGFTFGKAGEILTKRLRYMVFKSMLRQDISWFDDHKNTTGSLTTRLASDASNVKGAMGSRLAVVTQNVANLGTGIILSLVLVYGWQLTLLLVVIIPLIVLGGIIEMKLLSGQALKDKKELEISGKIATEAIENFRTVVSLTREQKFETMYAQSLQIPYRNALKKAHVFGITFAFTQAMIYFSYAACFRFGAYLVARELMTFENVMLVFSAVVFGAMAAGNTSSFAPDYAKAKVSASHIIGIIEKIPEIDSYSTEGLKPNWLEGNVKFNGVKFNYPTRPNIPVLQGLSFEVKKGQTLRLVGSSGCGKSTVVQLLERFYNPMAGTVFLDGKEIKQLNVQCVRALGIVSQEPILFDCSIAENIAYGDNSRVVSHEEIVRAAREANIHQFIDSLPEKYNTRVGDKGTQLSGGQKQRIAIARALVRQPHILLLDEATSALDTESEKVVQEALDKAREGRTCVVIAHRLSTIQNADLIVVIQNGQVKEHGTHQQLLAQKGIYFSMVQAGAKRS
Sodium channel protein type 5 subunit alpha, sequence (Q14524 whole entry): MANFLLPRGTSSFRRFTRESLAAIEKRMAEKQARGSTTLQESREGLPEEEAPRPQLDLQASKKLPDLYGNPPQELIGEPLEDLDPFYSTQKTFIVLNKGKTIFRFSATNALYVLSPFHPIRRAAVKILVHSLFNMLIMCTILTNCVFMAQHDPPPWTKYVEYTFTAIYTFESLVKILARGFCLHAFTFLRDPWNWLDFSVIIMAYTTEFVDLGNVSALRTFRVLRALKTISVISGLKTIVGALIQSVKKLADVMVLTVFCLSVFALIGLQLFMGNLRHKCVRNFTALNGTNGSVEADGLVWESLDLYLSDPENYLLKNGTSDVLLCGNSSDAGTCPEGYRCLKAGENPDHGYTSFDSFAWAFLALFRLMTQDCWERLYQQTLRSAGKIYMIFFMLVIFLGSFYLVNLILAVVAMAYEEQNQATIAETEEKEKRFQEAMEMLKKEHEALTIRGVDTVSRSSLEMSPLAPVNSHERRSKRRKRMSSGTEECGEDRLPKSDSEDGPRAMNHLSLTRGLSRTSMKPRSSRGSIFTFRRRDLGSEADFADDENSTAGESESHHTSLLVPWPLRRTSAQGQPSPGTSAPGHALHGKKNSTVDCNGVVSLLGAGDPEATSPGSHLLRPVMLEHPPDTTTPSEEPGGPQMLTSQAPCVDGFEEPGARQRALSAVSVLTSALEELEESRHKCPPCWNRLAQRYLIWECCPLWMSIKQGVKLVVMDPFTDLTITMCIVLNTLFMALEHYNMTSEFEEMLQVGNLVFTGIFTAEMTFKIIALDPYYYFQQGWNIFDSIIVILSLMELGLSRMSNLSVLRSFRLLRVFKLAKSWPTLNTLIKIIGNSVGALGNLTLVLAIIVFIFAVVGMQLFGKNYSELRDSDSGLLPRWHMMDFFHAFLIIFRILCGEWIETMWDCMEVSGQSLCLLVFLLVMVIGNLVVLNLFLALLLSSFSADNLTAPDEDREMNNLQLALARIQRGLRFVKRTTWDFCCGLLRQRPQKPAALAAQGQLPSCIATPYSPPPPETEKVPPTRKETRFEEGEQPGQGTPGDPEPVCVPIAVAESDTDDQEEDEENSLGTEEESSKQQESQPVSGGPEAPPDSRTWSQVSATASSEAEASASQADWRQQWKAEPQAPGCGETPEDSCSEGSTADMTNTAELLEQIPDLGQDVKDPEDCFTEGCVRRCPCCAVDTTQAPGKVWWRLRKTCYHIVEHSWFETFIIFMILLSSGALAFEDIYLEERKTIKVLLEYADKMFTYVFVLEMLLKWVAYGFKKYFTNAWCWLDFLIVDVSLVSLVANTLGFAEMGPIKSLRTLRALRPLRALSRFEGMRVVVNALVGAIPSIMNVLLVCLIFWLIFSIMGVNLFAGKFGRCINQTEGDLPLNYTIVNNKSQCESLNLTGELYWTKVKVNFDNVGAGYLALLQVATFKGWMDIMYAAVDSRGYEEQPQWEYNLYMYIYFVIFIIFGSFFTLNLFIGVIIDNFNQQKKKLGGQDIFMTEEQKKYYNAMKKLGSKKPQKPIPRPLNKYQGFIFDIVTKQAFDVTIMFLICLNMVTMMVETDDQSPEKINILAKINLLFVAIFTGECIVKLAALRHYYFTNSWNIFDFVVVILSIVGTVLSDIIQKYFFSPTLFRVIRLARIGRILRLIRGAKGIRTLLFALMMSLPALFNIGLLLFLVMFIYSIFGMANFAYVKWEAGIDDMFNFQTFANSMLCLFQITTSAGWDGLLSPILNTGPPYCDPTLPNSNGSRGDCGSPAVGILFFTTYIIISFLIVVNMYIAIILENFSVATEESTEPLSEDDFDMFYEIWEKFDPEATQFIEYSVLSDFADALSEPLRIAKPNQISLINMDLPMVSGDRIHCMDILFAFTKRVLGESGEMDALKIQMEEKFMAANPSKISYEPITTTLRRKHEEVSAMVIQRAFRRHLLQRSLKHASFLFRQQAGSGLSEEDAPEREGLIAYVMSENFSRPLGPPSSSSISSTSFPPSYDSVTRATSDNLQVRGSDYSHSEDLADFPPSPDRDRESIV
P-gp (ABCB1) (Homo sapiens, UniProt P08183), sequence (P08183 whole entry): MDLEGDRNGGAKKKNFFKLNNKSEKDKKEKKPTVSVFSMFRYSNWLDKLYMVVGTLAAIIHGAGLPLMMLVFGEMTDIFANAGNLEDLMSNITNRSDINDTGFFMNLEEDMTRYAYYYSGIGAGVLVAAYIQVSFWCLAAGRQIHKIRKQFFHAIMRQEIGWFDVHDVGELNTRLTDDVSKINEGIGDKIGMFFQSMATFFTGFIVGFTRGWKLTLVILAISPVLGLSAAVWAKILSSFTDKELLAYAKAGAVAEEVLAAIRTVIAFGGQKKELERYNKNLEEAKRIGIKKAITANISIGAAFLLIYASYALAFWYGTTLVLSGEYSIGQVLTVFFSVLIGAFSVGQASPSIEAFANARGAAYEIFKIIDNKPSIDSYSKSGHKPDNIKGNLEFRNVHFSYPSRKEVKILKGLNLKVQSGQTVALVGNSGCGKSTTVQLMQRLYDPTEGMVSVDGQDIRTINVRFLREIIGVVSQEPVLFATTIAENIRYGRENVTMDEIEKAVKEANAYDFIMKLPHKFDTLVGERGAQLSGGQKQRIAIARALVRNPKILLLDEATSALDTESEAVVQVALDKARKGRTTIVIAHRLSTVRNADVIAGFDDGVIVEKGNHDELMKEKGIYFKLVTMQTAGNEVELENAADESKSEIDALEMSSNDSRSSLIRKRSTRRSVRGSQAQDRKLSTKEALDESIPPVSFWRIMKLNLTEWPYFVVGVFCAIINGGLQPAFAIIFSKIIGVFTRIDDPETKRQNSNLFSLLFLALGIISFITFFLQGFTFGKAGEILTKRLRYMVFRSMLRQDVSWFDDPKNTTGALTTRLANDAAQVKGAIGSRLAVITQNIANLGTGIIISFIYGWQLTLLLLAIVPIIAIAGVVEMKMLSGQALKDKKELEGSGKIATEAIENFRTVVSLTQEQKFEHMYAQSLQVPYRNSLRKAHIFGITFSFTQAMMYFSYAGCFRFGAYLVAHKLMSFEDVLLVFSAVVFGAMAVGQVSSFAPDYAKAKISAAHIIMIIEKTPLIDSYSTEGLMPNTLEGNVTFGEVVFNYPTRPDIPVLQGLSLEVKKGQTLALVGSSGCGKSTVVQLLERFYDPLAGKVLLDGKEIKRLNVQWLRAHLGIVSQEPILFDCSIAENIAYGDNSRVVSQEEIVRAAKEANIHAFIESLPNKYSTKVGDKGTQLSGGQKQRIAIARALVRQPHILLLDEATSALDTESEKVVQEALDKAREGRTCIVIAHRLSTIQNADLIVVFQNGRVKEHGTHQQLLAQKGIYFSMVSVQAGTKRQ

Cc1ccc([C@H]2C[C@@H]2COc2cc(NCc3nnc(C)s3)nc(C)n2)nc1 [MK-8189]
Activity [1]: Non-Toxic
Ratio Ki [2]: > 500000
Activity [3]: Non-Toxic
K [4]: 8 10^7/M/s
PPB [5]: 96%
clearance [6]: 21.3 mL/min/kg
concentration at 2.5 h [7]: 17 nM
Fu [8]: 8.7%
clearance [9]: 9.3 mL/min/kg
Ratio Ki [10]: > 500000
t1/2 [11]: 4.8 h
IC50 [12]: > 30 µM
Occ [13]: 34%
CL free [14]: 260 mL/min/kg
Ratio Ki [15]: > 500000
Ratio [16]: < 2
Ratio Ki [17]: > 500000
Activity (Rattus norvegicus): Dose-Dependent Effect
efflux ratio (P-gp (ABCB1) [18]): < 2
Activity [19]: Non-Toxic
Fu [20]: 4%
Ratio Ki [21]: > 500000
EC50 [22]: > 30 µM
efflux ratio (P-gp (ABCB1) [23]): 2.6
Activity [24]: Non-Toxic
concentration at 1 h [25]: 29 nM
Ratio Ki [26]: > 500000
Occ [27]: 29%
F [28]: 41%

From ChEMBL document CHEMBL5316310, “Discovery of MK-8189, a Highly Potent and Selective PDE10A Inhibitor for the Treatment of Schizophrenia” (J Med Chem, 2023)
